Data from ChEMBL document CHEMBL3259573, “Optimization of 2-(3-(arylalkyl amino carbonyl) phenyl)-3-(2-methoxyphenyl)-4-thiazolidinone derivatives as potent antitumor growth and metastasis agents” (Eur J Med Chem, 2014).
Active and inactive are the calls of the source. The rule behind the calls is not given here.

Legend:
A549 [1] = experiment: Antiproliferative activity against human A549 cells after 48 hrs by sulforhodamine B assay; type: functional, cell-based; conditions: A549, 48 h
Summary of the method: (§1)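 Cells kept in RPMI 1640 at 37 °C, 5% CO₂, and seeded 24 h before treatment, with DMSO as control. After 48 h, fixed with cold 50% TCA 1 h at 4 °C and stained with 0.4% SRB in 1% acetic acid for 10 min. Washed five times with 1% acetic acid, dye solubilized in 10 mM Tris base, OD read at 515 nm.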

MDA-MB-231 [2] = experiment: Antiproliferative activity against human MDA-MB-231 cells after 48 hrs by sulforhodamine B assay; type: functional, cell-based; conditions: MDA-MB-231, 48 h; summary of the method: as §1
MDA-MB-231 [3] = experiment: Antimetastatic activity against human MDA-MB-231 cells assessed as inhibition of cell migration after 24 hrs by wound healing assay; type: functional, cell-based; conditions: for IC50: MDA-MB-231, 24 h
Summary of the method: (§2)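 Cells grown at 37 °C in complete RPMI 1640 to 80–90% confluence, then serum-starved 12 h. Monolayer scraped with pipette tip, washed twice with PBS, refed complete RPMI 1640 with compound (0.5 or 0.05 uM per legend). Incubated 24 h at 37 °C, then fixed and photographed. Migrated cells counted manually, inhibition expressed relative to untreated (100%). Three independent experiments, 95% CI.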

A549 [4] = experiment: Cell cycle arrest in human A549 cells assessed as accumulation at G2/M phase at 1 uM by propidium iodide staining-based FACS analysis relative to control; type: functional
MDA-MB-231 [5] = experiment: Antimetastatic activity against luciferase-labeled human MDA-MB-231 cells xenografted in ip dosed nude mouse assessed as reduction in development of lung metastasis administered 1 week prior to tumor implantation measured after 21 days by bioluminescence assay; type: functional, organism-based
Summary of the method: (§3)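 Nude mice randomized into 3 groups (n = 6) and given DMSO or compound at 1.0 or 5.0 mg/kg/day by intraperitoneal injection. Dosing started one week before tail-vein injection of 1 × 10⁶ firefly luciferase-expressing MDA-MB-231 cells in PBS and continued 21 days. Lung metastasis read by bioluminescence photon flux; survival by Kaplan–Meier analysis.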

MDA-MB-231 [6] = experiment: Antimetastatic activity against luciferase-labeled human MDA-MB-231 cells xenografted in nude mouse assessed as increase in mouse survival at 1 to 5 mg/kg/day, ip administered 1 week prior to tumor implantation measured after 21 days; type: functional, organism-based; summary of the method: as §3
A549 [7] = experiment: Antitumor activity against human A549 cells xenografted in nude mouse assessed as reduction in tumor weight at 5 to 10 mg/kg/day, ip for 28 days; type: functional, organism-based
MDA-MB-231 [8] = experiment: Induction of apoptosis in human MDA-MB-231 cells at 0.1 to 1 uM after 48 hrs by annexin V-FITC and propidium iodide staining-based flow cytometric analysis; type: functional, cell-based
Summary of the method: (§4)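 Treatment 48 h. Cells washed with cold PBS, resuspended in binding buffer, stained with Annexin V-FITC/PI 15 min. 10,000 stained cells per sample analyzed by flow cytometry.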

Mus musculus [9] = experiment: Toxicity in nude mouse xenografted with human A549 cells assessed as change in body weight at 5 to 10 mg/kg/day, ip for 28 days; type: organism-based; design: route intraperitoneal; conditions: in vivo, 672 h
MDA-MB-231 [10] = experiment: Antimetastatic activity against luciferase-labeled human MDA-MB-231 cells xenografted in nude mouse assessed as reduction in development of lung metastasis at 1 to 5 mg/kg/day, ip administered 1 week prior to tumor implantation measured after 21 days by bioluminescence assay; type: functional, organism-based; conditions: TDE = time-dependent effect; summary of the method: as §3
A549 [11] = experiment: Antitumor activity against human A549 cells xenografted in nude mouse assessed as reduction in tumor volume at 5 to 10 mg/kg/day, ip for 28 days; type: functional, organism-based
Mus musculus [12] = experiment: Toxicity in nude mouse xenografted with luciferase-labeled human MDA-MB-231 cells assessed as change in body weight at 1 to 5 mg/kg/day, ip administered 1 week prior to tumor implantation measured after 21 days; type: organism-based; design: route intraperitoneal; conditions: in vivo, 504 h
MDA-MB-231 [13] = experiment: Cell cycle arrest in human MDA-MB-231 cells assessed as accumulation at G2/M phase at 1 uM by propidium iodide staining-based FACS analysis relative to control; type: functional
MDA-MB-231 [14] = experiment: Antimetastatic activity against human MDA-MB-231 cells assessed as inhibition of cell migration after 10 to 12 hrs by transwell assay; type: functional, cell-based
Summary of the method: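 MDA-MB-231 cells (5 × 10⁴) in serum-free medium placed in upper chamber, 10% FBS medium below; compound at fixed concentrations in both chambers. Migration approximately 10 h (legend says 12 h). Non-migrated cells swabbed off, migrated cells fixed in paraformaldehyde 1 h, stained 0.1% crystal violet, counted in 7–8 random fields. Three independent experiments, means with 95% confidence intervals.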

MDA-MB-231 [15] = experiment: Antimetastatic activity against luciferase-labeled human MDA-MB-231 cells xenografted in nude mouse assessed as reduction in photon flux in lungs at 5 mg/kg/day, ip administered 1 week prior to tumor implantation measured after 21 days by bioluminescence assay relative to control; type: functional; design: scale not given: the % may be the effect or the level left; conditions: route intraperitoneal; summary of the method: as §3
A549 [16] = experiment: Induction of apoptosis in human A549 cells at 0.1 to 1 uM after 48 hrs by annexin V-FITC and propidium iodide staining-based flow cytometric analysis; type: functional, cell-based; summary of the method: as §4
MDA-MB-231 [17] = experiment: Antimetastatic activity against human MDA-MB-231 cells assessed as inhibition of cell migration at 0.5 uM after 24 hrs by wound healing assay; type: functional, cell-based; summary of the method: as §2

Compound	IC50 (A549 [1]) [µM]	IC50 (MDA-MB-231 [2]) [µM]	further results
CCOc1ccc(N2C(=O)CSC2c2cccc(Br)c2)cc1 (stereo not drawn)	8.98	18	
COc1ccccc1N1C(=O)CSC1c1cccc(Cl)c1 (stereo not drawn)	8.18	13.9	
COc1ccccc1N1C(=O)CSC1c1cccc(C(=O)NCCc2ccc(O)cc2)c1 (stereo not drawn)	0.72	1.77	inhibition (MDA-MB-231 [3]): Active
COc1ccccc1N1C(=O)CSC1c1cccc(C(=O)NCCc2ccc(F)cc2)c1 (stereo not drawn)	0.47	1.36	
COc1ccccc1N1C(=O)CSC1c1cccc(C(=O)NCCCc2ccccc2)c1 (stereo not drawn)	31.6	12.3	
COc1ccccc1N1C(=O)CSC1c1cccc(C(=O)N2CCCCC2)c1 (stereo not drawn)	> 50	> 50	
O=C1CSC(c2cccc(Br)c2)N1c1cccc([N+](=O)[O-])c1 (stereo not drawn)	43.7	> 50	
COc1ccccc1N1C(=O)CSC1c1cccc(F)c1 (stereo not drawn)	> 50	> 50	
COc1ccc(CCNC(=O)c2cccc(C3SCC(=O)N3c3ccccc3OC)c2)cc1 (stereo not drawn)	0.13	0.05	inhibition (MDA-MB-231 [3]): Active
COc1ccccc1N1C(=O)CSC1c1cccc(C(=O)NCCc2ccc(Br)cc2)c1 (stereo not drawn)	0.21	0.23	Activity (A549 [4]): 42.4%; Activity (MDA-MB-231 [5]): Dose-dependent effect; Activity (MDA-MB-231 [6]): Active; Activity (A549 [7]): Active; Activity (MDA-MB-231 [8]): inactive; Activity (Mus musculus [9]): Non-toxic; Activity (MDA-MB-231 [10]): tde; Activity (A549 [11]): Active; Activity (Mus musculus [12]): Toxic; Activity (MDA-MB-231 [13]): 48.34%; IC50 (MDA-MB-231 [14]): 0.01 µM; inhibition (MDA-MB-231 [14]): Dose-dependent effect; IC50 (MDA-MB-231 [3]): < 0.05 µM; Activity (MDA-MB-231 [15]): 96.5%; Activity (A549 [16]): inactive
O=C1CSC(c2cccc(Br)c2)N1c1ncccn1 (stereo not drawn)	> 50	> 50	
CCN(CC)C(=O)c1cccc(C2SCC(=O)N2c2ccccc2OC)c1 (stereo not drawn)	> 50	> 50	
COc1ccccc1N1C(=O)CSC1c1cccs1 (stereo not drawn)	> 50	> 50	
COc1cccc(N2C(=O)CSC2c2cccc(Br)c2)c1 (stereo not drawn)	> 50	47.5	
O=C1CSC(c2cccc(Br)c2)N1CCc1ccccc1 (stereo not drawn)	20.7	> 50	
COc1ccccc1N1C(=O)CSC1c1ccncc1 (stereo not drawn)	> 50	> 50	
O=C1CSC(c2cccc(Br)c2)N1c1ccc(O)cc1 (stereo not drawn)	> 50	> 50	
COc1ccccc1N1C(=O)CSC1c1ccccc1Br (stereo not drawn)	31.5	> 50	
COc1ccccc1N1C(=O)CSC1c1cccc(C(=O)NCCc2ccccc2Br)c1 (stereo not drawn)	8.52	13.9	
COC(=O)c1cccc(C2SCC(=O)N2c2ccccc2OC)c1 (stereo not drawn)	0.29	23.1	
COc1ccccc1N1C(=O)CSC1c1ccc(Br)cc1 (stereo not drawn)	48.5	> 50	
O=C1CSC(c2cccc(Br)c2)N1c1cccc(O)c1 (stereo not drawn)	37.1	17.7	

Compound	IC50 (A549 [1]) [µM]	IC50 (MDA-MB-231 [2]) [µM]	further results
COc1ccccc1N1C(=O)CSC1c1cccc(CBr)c1 (stereo not drawn)	14.4	> 50	
COc1ccccc1N1C(=O)CSC1c1cccc(C(=O)NCCc2ccccc2)c1 (stereo not drawn)	0.96	> 25	inhibition (MDA-MB-231 [3]): Active
O=C1CSC(c2cccc(Br)c2)N1c1ccccc1O (stereo not drawn)	13.7	32.6	
O=C1CSC(c2cccc(Br)c2)N1c1nccs1 (stereo not drawn)	> 50	> 50	
COc1ccccc1N1C(=O)CSC1c1cccc(C(=O)NCCc2ccc(Cl)cc2)c1 (stereo not drawn)	0.16	0.18	IC50 (MDA-MB-231 [14]): 0.01 µM; inhibition (MDA-MB-231 [14]): Dose-dependent effect; IC50 (MDA-MB-231 [3]): < 0.05 µM
COc1ccccc1N1C(=O)CSC1c1ccccc1 (stereo not drawn)	> 50	> 50	
COc1ccccc1N1C(=O)CSC1c1cccc(O)c1 (stereo not drawn)	> 50	> 50	
COc1ccccc1N1C(=O)CSC1c1cccc([N+](=O)[O-])c1 (stereo not drawn)	11.3	43	
CN(C)c1ccccc1N1C(=O)CSC1c1cccc(Br)c1 (stereo not drawn)	37.6	> 50	
COc1cccc(C2SCC(=O)N2c2ccccc2OC)c1 (stereo not drawn)	> 50	> 50	
COc1ccccc1N1C(=O)CSC1c1ccc2ccccc2n1 (stereo not drawn)	> 50	> 50	
COc1ccccc1N1C(=O)CSC1Cc1ccccc1 (stereo not drawn)	> 50	> 50	
COc1ccccc1N1C(=O)CSC1c1cccc(C(=O)NCc2ccccc2)c1 (stereo not drawn)	5.06	> 25	
COc1ccccc1N1C(=O)CSC1c1cccc(C(=O)O)c1 (stereo not drawn)	> 50	> 50	
COc1ccc(N2C(=O)CSC2c2cccc(Br)c2)c(OC)c1 (stereo not drawn)	14.8	17.1	
COc1ccccc1N1C(=O)CSC1c1cccc(C(=O)Nc2ccccc2)c1 (stereo not drawn)	> 25	> 25	
O=C1CSC(c2cccc(Br)c2)N1c1ccccc1 (stereo not drawn)	> 50	> 50	
CNc1ccccc1N1C(=O)CSC1c1cccc(Br)c1 (stereo not drawn)	22.6	> 50	
O=C1CSC(c2cccc(Br)c2)N1c1cc(Cl)ccc1O (stereo not drawn)	9.95	27	inhibition (MDA-MB-231 [17]): inactive
COc1ccccc1N1C(=O)CSC1c1cccc(Br)c1 (stereo not drawn)	1.87	4.52	
C=CCN(CC=C)C(=O)c1cccc(C2SCC(=O)N2c2ccccc2OC)c1 (stereo not drawn)	> 50	> 50	
